pIC50: −log10 of the molar value.
Legend:
CEM-SS [1] = assay: The compound was tested for cytotoxicity against nevirapine HIV-1 resistant strain infected CEMSS cells; format: functional; conditions: Homo sapiens
[2] = Specific index of IC50 and CC50 on HIV-1 Nevirapine resistant strain; format: functional
CEM-SS [3] = assay: Cytotoxicity against wild type HIV-1-IIIB strain infected CEMSS cells.; format: functional; conditions: Homo sapiens
Summary of the method: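 Uninfected cells were incubated with compound for 5 days. Viability was read by MTT reduction to formazan at OD540. CC50 is the concentration that halves OD540, taken from a median-effect computer analysis.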

CEM-SS [4] = assay: Specific index of IC50 and CC50 on HIV-1 IIIB wild type; format: functional
[5] = test system: Human immunodeficiency virus 1; assay: Inhibition of wild type HIV-1-IIIB strain replication in CEM-SS cells; format: functional, organism-based; conditions: Human immunodeficiency virus 1, CEM-SS
Summary of the method: (§1)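 Cells were infected with 100 TCID50 for 30 min and washed twice to remove unbound virus. They were then cultured 5 days with a range of compound concentrations. Virus production was quantified as particle-associated RT activity in the supernatant. IC50 was derived from a computer-generated median-effect plot of dose–effect data.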

CEM-SS [6] = assay: The compound was tested for inhibition of nevirapine HIV-1 resistant strain; format: functional, cell-based; conditions: Homo sapiens
Summary of the method: (§2)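 Cells infected with 100 TCID50 virus for 30 min. Unbound virus removed by two washes, then cells cultured 5 days with a range of compound concentrations. Virus production read as particle-associated RT activity in the culture supernatant. IC50 taken from a computer-generated median effect plot of the dose–effect data.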

CEM-SS [7] = assay: The compound was tested for inhibition of Nevirapine resistant HIV-1 (N119) cells; format: functional, cell-based; conditions: Homo sapiens; summary of the method: as §2
[8] = biological target: Human immunodeficiency virus type 1 reverse transcriptase (Human immunodeficiency virus 1, UniProt Q72547); assay: Inhibition of HIV-1 reverse transcriptase (RT)
Summary of the method: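 Recombinant HIV-1 RT (20–50 nM) was expressed in yeast. Assays ran 10 min at 37 °C in 50 mM Tris-HCl pH 8.0 with 5 mM MgCl2, 4 mM DTT, 80 mM KCl and BSA. Template-primer was poly(C)-oligo(dG) (5:1, 0.48 A260/mL), with 2 μM dGTP plus [3H]dGTP. Product was precipitated with cold TCA/pyrophosphate, filtered and scintillation counted. Compounds were in DMSO, with matched DMSO controls.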

CEM-SS [9] = assay: The compound was tested for inhibition of wild type HIV-1-IIIB strain; format: functional, cell-based; conditions: Homo sapiens; summary of the method: as §1

| pIC50 [8] | pIC50 (CEM-SS [9]) | SMILES | CC50 (CEM-SS [1]) [µM] | Specific index [2] | CC50 (CEM-SS [3]) [µM] | Specific index (CEM-SS [4]) | pIC50 [5] | pIC50 (CEM-SS [6]) | pIC50 (CEM-SS [7]) |
| --- | --- | --- | --- | --- | --- | --- | --- | --- | --- |
| < 5.00 | – | Cc1cccc(Sc2c(C)cnc(O)c2[N+](=O)[O-])c1 | – | – | > 10 | – | – | – | – |
| < 5.22 | – | Cc1c(Sc2ccccc2)n(COCCO)c(=O)[nH]c1=O [HEPT] | – | – | – | – | – | – | – |
| 7.52 | – | CCc1c(C)[nH]c(=O)c([N+](=O)[O-])c1Sc1cc(C)cc(C)c1 | – | – | – | – | – | – | – |
| 6.40 | – | Cc1c(Sc2ccccc2)n(COCc2ccccc2)c(=O)[nH]c1=O | – | – | – | – | – | – | – |
| – | < 5.00 | CCCCCCC(=O)Nc1c(O)ncc(C)c1Sc1cc(C)cc(C)c1 | – | – | > 10 | – | – | – | – |
| < 5.40 | – | Cc1cccc(Sc2c(C)c[nH]c(=O)c2N)c1 | – | – | – | – | – | – | – |

More lines, now with the values behind:

| SMILES | pIC50 [8] | pIC50 (CEM-SS [9]) | CC50 (CEM-SS [1]) [µM] | Specific index [2] | CC50 (CEM-SS [3]) [µM] | Specific index (CEM-SS [4]) | pIC50 [5] | pIC50 (CEM-SS [6]) | pIC50 (CEM-SS [7]) |
| --- | --- | --- | --- | --- | --- | --- | --- | --- | --- |
| Cc1cccc(Sc2c(C)cnc(O)c2N)c1 | – | – | 78 | > 1 | 78 | >55 | 5.85 | 4.38 | – |
| Cc1cc(C)cc(Sc2c(C)cnc(O)c2[N+](=O)[O-])c1 | < 5.00 | – | – | – | > 10 | >83 | 6.92 | – | < 5.00 |
| CCc1c(Sc2cc(C)cc(C)c2)cc(O)nc1C | 6.40 | – | – | – | > 10 | >20 | 6.30 | – | – |
| CCc1cnc(O)c([N+](=O)[O-])c1Sc1cc(C)cc(C)c1 | – | – | – | > 1 | > 10 | >111 | ~7.05 | 5.17 | – |
| Cc1cc(C)cc(Sc2c(C)cnc(O)c2NC(=O)Cc2ccccc2)c1 | – | – | – | – | > 10 | – | < 5.00 | – | – |
| Cc1cn([C@H]2C[C@H](N=[N+]=[N-])[C@@H](CO)O2)c(=O)[nH]c1=O [ZIDOVUDINE] | – | – | – | – | > 100 | – | – | – | – |
| CCc1cnc(O)c(N)c1Sc1cc(C)cc(C)c1 | – | – | – | > 1 | > 10 | >1000 | 8.00 | 5.17 | – |
| Cc1cc(C)cc(Sc2c([N+](=O)[O-])c(O)nc3ccccc23)c1 | – | – | – | – | > 100 | >26 | 5.42 | < 5.00 | – |
| CCOC(=O)c1c(O)nc(C)c(CC)c1Sc1cc(C)cc(C)c1 | – | – | – | > 4.5 | > 10 | >3333 | 8.52 | 5.66 | – |
| Cc1cnc(O)c([N+](=O)[O-])c1Sc1nc2ccccc2s1 | – | – | – | – | 13.5 | – | 4.84 | – | – |
| Cc1cc(O)nc(Sc2c(C)cnc(O)c2[N+](=O)[O-])n1 | – | – | – | – | > 100 | – | < 4.00 | – | – |
| Cc1cc(C)nc(Sc2c(C)cnc(O)c2[N+](=O)[O-])n1 | – | – | – | – | 19.5 | >1 | 4.76 | – | – |
| Cc1cnc(O)c(N)c1Sc1nc2ccccc2o1 | – | – | – | – | 7.5 | – | 5.10 | – | – |
| Cc1cnc(O)c([N+](=O)[O-])c1Sc1nccn1C | – | – | – | – | 68.5 | >1 | 4.25 | – | – |
| Cc1cnc(O)c([N+](=O)[O-])c1Sc1ccccc1 | – | – | – | – | > 10 | – | < 5.00 | – | – |
| CCOC(=O)c1c(Sc2cc(C)cc(C)c2)c(CC)c(C)[nH]c1=O | 6.22 | – | – | – | – | – | – | – | – |

| SMILES | pIC50 [8] | pIC50 (CEM-SS [9]) | CC50 (CEM-SS [1]) [µM] | Specific index [2] | CC50 (CEM-SS [3]) [µM] | Specific index (CEM-SS [4]) | pIC50 [5] | pIC50 (CEM-SS [6]) | pIC50 (CEM-SS [7]) |
| --- | --- | --- | --- | --- | --- | --- | --- | --- | --- |
| Cc1cc(C)cc(Sc2c(C)cnc(O)c2NC=O)c1 | – | – | – | – | > 100 | >15 | 5.18 | – | – |
| Cc1cc(C)cc(Sc2c(N)c(O)nc3ccccc23)c1 | – | – | 8.2 | > 1.5 | > 9 | >36 | 6.60 | 5.18 | – |
| CCC(=O)Nc1c(O)ncc(C)c1Sc1cc(C)cc(C)c1 | < 5.40 | – | – | – | > 100 | >2 | 4.38 | – | – |
| CCc1c(C)nc(O)c(N)c1Sc1cc(C)cc(C)c1 | 7.82 | – | – | > 4 | > 10 | >714 | 7.85 | 5.68 | – |
| CC(C)=CCN1Cc2cc(Cl)cc3[nH]c(=S)n(c23)C[C@@H]1C | – | – | – | – | > 10 | – | < 5.00 | – | – |
| Cc1cnc(O)c([N+](=O)[O-])c1Sc1ccccn1 | – | – | – | – | 28.5 | >1 | 4.74 | – | – |
| Cc1cnc(O)c([N+](=O)[O-])c1Sc1nc2ccccc2[nH]1 | – | – | – | – | 54.5 | >1 | 4.36 | – | – |
| Cc1cnc(O)c([N+](=O)[O-])c1SC1=NCCS1 | – | – | – | – | 21.5 | >1 | 4.77 | – | – |
| CCc1c(C)nc(O)c([N+](=O)[O-])c1Sc1cc(C)cc(C)c1 | – | – | – | > 38 | > 10 | >1666 | ~8.22 | 6.59 | – |
| CCOC(=O)Nc1c(O)ncc(C)c1Sc1cc(C)cc(C)c1 | – | – | – | – | > 100 | >13 | 5.12 | – | – |
| Cc1cc(C)cc(Nc2c(C)cnc(O)c2[N+](=O)[O-])c1 | – | – | – | – | > 100 | >2 | 4.35 | – | – |
| CC(=O)Nc1c(O)ncc(C)c1Sc1cc(C)cc(C)c1 | < 5.40 | – | – | – | > 100 | >1492 | 7.17 | < 4.00 | – |
| Cc1cnc(O)c([N+](=O)[O-])c1Sc1nc2ccccc2o1 | – | – | – | – | 16 | >2 | 5.26 | – | – |
| CCc1c(C)nc(O)c(NC(C)=O)c1Sc1cc(C)cc(C)c1 | – | – | > 100 | > 23 | 80 | 1600 | 7.30 | 5.37 | – |
| Cc1cc(C)cc(Sc2c(C)cnc(O)c2N)c1 | 7.00 | – | – | – | > 10 | >1000 | 8.00 | < 5.00 | – |

Reference: ChEMBL document CHEMBL1128194, “A new series of pyridinone derivatives as potent non-nucleoside human immunodeficiency virus type 1 specific reverse transcriptase inhibitors” (J Med Chem, 1995)
